Laboratory results: ChEMBL document CHEMBL1125114, “Cardiotonic agents. 6. Histamine analogues as potential cardiovascular selective H2 agonists” (J Med Chem, 1990)
Values joined by “and” are separate entries in the source; they are usually repeats but may differ in a detail not shown here. Equal values may be shown once. Blank lines part the entries; values can stand above or below the compound they belong to. Active and inactive are the calls of the source. The calls are words filed in the database; no cut-off is given here.

Tests used:
[1] = Concentration which gives 20% increase in the force contraction in ferret papillary muscle; assay type: functional, Mustela putorius furo, Muscle tissue
Outline: (§1)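 Isolated ferret papillary muscle, force of contraction recorded over a dose-response range. C20 = concentration giving a 20% increase in contractile force. Single experiments reported individually; with three or more runs, mean and range given.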

[2] = system: Cavia porcellus; test: In vivo percent change in air way overflow in guinea pig was determined at a dose of 10 mg/kg/hr; assay type: functional
[3] = dP/dt value of the compound; assay type: functional; set-up: unit not given here
[4] = species: Cavia porcellus; test: Chronotropic effect of histamine at 5 ug/mL in guinea pig atrium; NR-Not reached; assay type: functional, Cardiac atrium
[5] = species: Cavia porcellus; test: Contractile response of histamine at 0.5 ug/mL in guinea pig ileum; assay type: functional
Outline: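 Isolated guinea pig ileum, H1 activity. Value is the concentration giving 50% of the contractile response of histamine at 0.5 μg/mL, taken from dose-response curves. Reported as mean ± SEM of three separate dose-response determinations. Response sensitivity checked with mepyramine.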

[6] = system: Cavia porcellus; test: In vivo percent change in mean arterial pressure in guinea pig was determined at a dose of 10 mg/kg/hr; assay type: functional, Artery
Outline: (§2)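 Pentobarbital-anesthetized guinea pigs with stomach ligated to contain gastric fluid. After 30 min stabilization, blood pressure, heart rate, LVEDP and LV dP/dtmax were recorded at 1-min intervals. Compound given by iv infusion for 60 min, then monitored 10 min more. Gastric contents were titrated against 0.1 N NaOH. Value is the average maximum % change from control in the 10 min after infusion, mean ± SEM.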

[7] = species: Mustela putorius furo; test: In vitro inotropy blocking studies in ferret papillary muscle in the presence of 10 uM cimetidine; NB-Not Blocked; assay type: functional, tissue-based; conditions: Muscle tissue
Outline: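 Ferret papillary muscle dose-response repeated in the presence of antagonist (cimetidine). A rise of at least 1 order of magnitude in the measured C20 was scored as a blocked inotropic response.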

[8] = system: Rattus norvegicus; test: In vivo effect on gastric acid secretion in rat was determined after subcutaneous administration; NC-No change; assay type: functional, organism-based; conditions: Stomach
Outline: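 Rats, subcutaneous dosing, gastric acid secretion stimulation. ED50 is the dose giving a 50% increase in acid secretion over control. Reported as mean ± SEM of three separate dose-response determinations.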

[9] = system: Cavia porcellus; test: In vivo percent change in total acid secretion in guinea pig was determined at a dose of 10 mg/kg/hr; assay type: functional; outline: as §2
[10] = species: Mustela putorius furo; test: In vitro inotropy blocking studies in ferret papillary muscle in the presence of 100 uM nadolol; B-Blocked; assay type: functional, tissue-based; conditions: Muscle tissue
Outline: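 Ferret papillary muscle dose-response repeated in the presence of 100 μM nadolol. A rise of at least 1 order of magnitude in the measured C20 was scored as a blocked inotropic response.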

[11] = species: Mustela putorius furo; test: Concentration of compound which gives 20% increase in the force contraction in ferret papillary muscle;NR- Not reached; assay type: functional, tissue-based; conditions: Muscle tissue
Outline: (§3)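 Ferret papillary muscle force of contraction. C20 is the concentration giving a 20% increase in force. Values come from individual experiments; where three or more runs were done, the mean and range are given. NR means not reached.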

[12] = species: Mustela putorius furo; test: In vitro inotropy blocking studies in ferret papillary muscle in the presence of 10 uM cimetidine; B-Blocked; assay type: functional, tissue-based; conditions: Muscle tissue
[13] = species: Mustela putorius furo; test: In vitro inotropy blocking studies in ferret papillary muscle in the presence of 100 uM nadolol; NB-Not Blocked; assay type: functional, tissue-based; conditions: Muscle tissue
Outline: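 Ferret papillary muscle inotropic dose-response curves repeated in the presence of each antagonist (nadolol at 100 μM). A rise in C20 of at least one order of magnitude was scored as a blocked response.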

[14] = system: Rattus norvegicus; test: In vivo effect on gastric acid secretion in rat was determined after subcutaneous administration; assay type: functional; conditions: Stomach, sc
Outline: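 Rats, subcutaneous dosing, gastric acid secretion measured by the method of Hagiwara and co-workers. ED50 = dose giving a 50% increase in acid secretion over control. Mean ± SEM of three separate dose-response determinations.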

[15] = system: Cavia porcellus; test: In vivo percent change in heart rate in guinea pig was determined at a dose of 10 mg/kg/hr; assay type: functional; outline: as §2
[16] = system: Cavia porcellus; test: In vivo percent change in heart rate in guinea pig was determined at a dose of 30 mg/kg/h; assay type: functional; outline: as §2
[17] = species: Cavia porcellus; test: Chronotropic effect of histamine at 5 ug/mL in guinea pig atrium; assay type: functional, Cardiac atrium
Outline: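 Spontaneously beating guinea pig right atria. Value is the concentration giving 50% of the chronotropic effect of histamine at 5 μg/mL, taken from dose-response curves. Reported as mean ± SEM of three separate dose-response determinations. Response sensitivity checked with cimetidine.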

[18] = system: Cavia porcellus; test: In vivo percent change in total acid secretion in guinea pig was determined at a dose of 30 mg/kg/h; assay type: functional; outline: as §2
[19] = system: Cavia porcellus; test: In vivo percent change in airway overflow in guinea pig was determined at a dose of 30 mg/kg/h; assay type: functional
[20] = Concentration of compound which gives 20% increase in the force contraction in ferret papillary muscle.; assay type: functional, Mustela putorius furo, Muscle tissue; outline: as §3
[21] = species: Mustela putorius furo; test: Concentration of compound which gives 20% increase in the force contraction in ferret papillary muscle; NR-Not reached; assay type: functional, tissue-based; conditions: Muscle tissue; outline: as §1
[22] = system: Cavia porcellus; test: In vivo percent change in mean arterial pressure in guinea pig was determined at a dose of 7.5 mg/kg/h; assay type: functional, Artery
[23] = system: Cavia porcellus; test: In vivo percent change in total acid secretion in guinea pig was determined at a dose of 7.5 mg/kg/h; assay type: functional
[24] = system: Cavia porcellus; test: In vivo percent change in airway overflow in guinea pig was determined at a dose of 7.5 mg/kg/h; assay type: functional
[25] = system: Cavia porcellus; test: In vivo percent change in heart rate in guinea pig was determined at a dose of 7.5 mg/kg/h; assay type: functional
[26] = Cavia porcellus, Ileum, read-out: EC50

SMILES: Cc1[nH]cnc1CCNCCNC(=O)c1ccccc1
- C20 [1]: 27 uM l-1

SMILES: CC(CCc1ccc(O)cc1)N(C)CCc1c[nH]cn1 (centres undefined)
- Change [2]: 39%
- dP/dt [3]: 29
- EC50 [4]: Not reached
- EC50 [5]: 128 uM l-1
- Change [6]: 5%
- Activity [7]: Not blocked
- C20 [1]: 0.13 uM l-1 and 0.16 uM l-1
- ED50 [8]: inactive
- Change [9]: 22%
- Activity [10]: Blocked

SMILES: NC(C/C=C/c1ccccc1)CCc1c[nH]cn1 (centres undefined)
- C20 [11]: Not reached

SMILES: c1coc(CNCCCc2c[nH]cn2)c1
- C20 [1]: 33 uM l-1

- EC50 [4]: Not reached
- EC50 [5]: 165 uM l-1
SMILES: CN(CCc1c[nH]cn1)Cc1ccco1
- Activity [12]: Blocked
- Change [2]: 51%
- dP/dt [3]: -6
- Activity [13]: Not blocked
- ED50 [14]: 15.3 mg/kg
- Change [6]: -22%
- C20 [1]: 6.7 uM l-1
- Change [9]: 221%
- Change [15]: -8%

SMILES: NC(C/C=C/c1ccccc1)Cc1c[nH]cn1 (centres undefined)
- Change [16]: 5%
- Activity [12]: Blocked
- dP/dt [3]: 68
- EC50 [5, 26]: 7.23 µM
- Activity [13]: Not blocked
- C20 [1]: 13 uM l-1
- ED50 [8]: inactive
- EC50 [17]: 184 uM l-1
- Change [18]: 169%
- Change [19]: 45%

SMILES: CCCCCCCN(C)CCc1c[nH]cn1
- C20 [20]: >57 uM l-1

SMILES: CCN(CCc1c[nH]cn1)C(C)CCc1ccc(O)cc1 (centres undefined)
- Activity [12]: Blocked
- C20 [1]: 4 uM l-1 and 6 uM l-1
- Activity [10]: Blocked

SMILES: Cc1[nH]cnc1CCNCCNC(=O)c1ccncc1
- C20 [21]: Not reached

- EC50 [4]: Not reached
- EC50 [5, 26]: 50.6 µM
SMILES: CCCCCCC(=O)NCCc1c[nH]cn1
- Activity [12]: Blocked
- Change [22]: 33%
- dP/dt [3]: 146
- Activity [13]: Not blocked
- ED50 [14]: 5.9 mg/kg
- Change [23]: 160%
- C20 [1]: 7.3 uM l-1
- Change [24]: 197%
- Change [25]: 41%

SMILES: c1ccc2c3c(ccc2c1)C(NCCc1c[nH]cn1)CCC3 (centres undefined)
- C20 [1]: >10 uM l-1

SMILES: Cc1[nH]cnc1CCNCCN
- C20 [21]: Not reached

SMILES: CN(CC/C=C/c1ccccc1)CCc1c[nH]cn1
- Activity [7]: Not blocked
- Activity [10]: Blocked
